Measured values published in article PMC9071996 (RSC Advances, 2019).

Assays:
MDA-MB-231 cells [1] = experiment: MTS cytotoxicity assay, MDA-MB-231; type: cell-based; conditions: Homo sapiens, MDA-MB-231, 72 h, read-out: IC50 (μM) MBA-MD-231
In short: (§1)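 MTS viability assay in A549, MDA-MB-231 and RPMI-8226 human cancer cells. All compounds were first screened at 10 and 50 μM. Compounds that crossed a set viability threshold in this screen went on to IC50 determination.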

RPMI-8226 cells = experiment: MTS cytotoxicity assay, RPMI-8226; type: cell-based; conditions: Homo sapiens, RPMI-8226, 72 h, read-out: IC50 (μM) RPMI-8226
In short: as §1

A549 cells = experiment: MTS cytotoxicity assay, A549; type: cell-based; conditions: Homo sapiens, A549, 72 h, read-out: IC50 (μM) A549
In short: as §1

GES-1 cells = experiment: MTS cytotoxicity assay, normal GES-1 cells; type: cell-based; conditions: Homo sapiens, GES1, 72 h, read-out: IC50 (μM) GES-1
MDA-MB-231 cells [2] = experiment: Cell cycle assay; type: cell-based, human; conditions: 72 h, control 56.86%
In short: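 Test compound applied to MDA-MB-231 cells at 2.5, 5 and 10 μM for 72 h. Cells stained with propidium iodide, and DNA content measured by flow cytometry. Percentages of cells in each cell-cycle phase were calculated against an untreated control.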

MDA-MB-231 cells [3] = experiment: Annexin V-APC/7-AAD apoptosis assay; type: cell-based, human; conditions: 72 h, control 1.98%
In short: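 MDA-MB-231 cells exposed to test compound at 2.5, 5 or 10 μM for 72 h, with untreated cells as control. Cells then double-stained with Annexin V-APC and 7-AAD and analysed by flow cytometry. Annexin V+/7-AAD− cells scored as early apoptotic. 7-AAD-positive Annexin V+ cells scored as late apoptotic. Results shown as dot-plot quadrants and a histogram.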

MDA-MB-231 cells [4] = experiment: Intracellular ROS level; type: cell-based, human
MDA-MB-231 cells [5] = experiment: Mitochondrial membrane potential assay; type: cell-based, human; conditions: 72 h, control 3.9%
In short: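 Mitochondrial membrane potential measured by flow cytometry in MDA-MB-231 cells after 72 h with test compound at 2.5, 5 or 10 μM, against an untreated control. Red and green fluorescent populations were quantified. The green-fluorescent fraction was taken as cells with collapsed ΔΨm.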

MDA-MB-231 cells [6] = experiment: Western blot of apoptosis related proteins; type: cell-based, human; conditions: 2.5, 5 and 10 μM, 72 h, vs control
In short: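 Western blot on lysates of MDA-MB-231 cells treated for 72 h with test compound at 2.5, 5 and 10 μM, compared with untreated control. Proteins probed: Bcl-2, Bax, cytochrome C and caspase-3. β-actin served as internal reference, and band levels were analysed statistically.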

## CC12CCC(c3c(-c4ccc(Cl)cc4)nc(N)nc31)C2(C)C (stereo not drawn) [Compound 3f, 4-(4-Chlorophenyl)-8,9,9-trimethyl-5,6,7,8-tetrahydro-5,8-methanoquinazolin-2-amine]
MDA-MB-231 cells [1]
  IC50: 5 ± 0.14 µM
RPMI-8226 cells
  IC50: 8.64 ± 0.24 µM
A549 cells
  IC50: 7.65 ± 0.21 µM
GES-1 cells
  IC50: > 50 µM
MDA-MB-231 cells [2]; 2.5 μM
  percentage of cells in G0/G1 phase: 64.89%
MDA-MB-231 cells [2]; 5 μM
  percentage of cells in G0/G1 phase: 78.02%
MDA-MB-231 cells [2]; 10 μM
  percentage of cells in G0/G1 phase: 81.72%
MDA-MB-231 cells [3]; 2.5 μM
  Apoptosis rate (%) (total early and late): 9.47%
MDA-MB-231 cells [3]; 10 μM
  Apoptosis rate (%) (total early and late): 57.9%
MDA-MB-231 cells [4]; 10.0 μM, 72 h, control 5.13%
  level of ROS (DCFH-DA positive cells): 63.4%
MDA-MB-231 cells [4]; 10 μM, 63.4% vs control 5.13%
  increase of ROS level in comparison to the control group: ~12 times
MDA-MB-231 cells [5]; 2.5 μM
  Percentage (%) green fluorescence (cells with a collapsed ΔΨm): 10.4%
MDA-MB-231 cells [5]; 5 μM
  Percentage (%) green fluorescence (cells with a collapsed ΔΨm): 33.6%
MDA-MB-231 cells [5]; 10 μM
  Percentage (%) green fluorescence (cells with a collapsed ΔΨm): 53.2%
MDA-MB-231 cells [6]
  expression of anti-apoptosis protein Bcl-2: downregulated dose-dependently
  expression of caspase-3: upregulation
  expression of cytochrome C: upregulation
  expression of pro-apoptotic protein Bax: up-regulated
